Bioassay records as filed in PubChem BioAssay.
miR-122 sensor: miR-122 Renilla sensor signal increase in Huh7, primary screen, miR-122 inhibitor project, cell-based, single point, plate reader; AID 602342, 2012; activation (reporter increase), % at 12.5 µM; 340,000 tested, 0.3% active; Huh7 miR-122 Renilla luciferase sensor, 48 h; neutral wells = 0, positive control = 100;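 active = mean replicate activation score at least 90 and every replicate individually at or above 90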;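 also: higher luciferase means less miR-122 activity so hits act as miR-122 inhibitors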
Jurkat NFkB inh: inhibitors of induced NF-kB luciferase reporter, primary screen, TCR NF-kB activation inhibitor project, cell-based, luminescence, uHTS | Jurkat, PMA/ionomycin-induced NF-kB luciferase reporter | 330,000 tested, 0.53% active | AID 435003, 2010 | inhibition, % at 4 µM; in the data active = inhibition above about 50%
FGF22 binding: binders of human FGF22 protein, primary screen, FGF22 synaptogenesis inhibitor project, biophysical, thermal shift, single point. Fibroblast growth factor 22 (Homo sapiens), Q9HCT0. recombinant FGF22 thermal shift, SYPRO orange fluorescence; percent of sucrose octasulfate shift, DMSO zero. activity (Tm shift, normalised), % at 9.99 µM. 340,000 tested, 1.5% active. AID 651658, 2012;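 active = mean Tm shift, scaled 0 neutral to 100 positive control, at about 1.3% or above, every replicate too, limit read from the data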
Target sequence (Q9HCT0 whole entry, looked up): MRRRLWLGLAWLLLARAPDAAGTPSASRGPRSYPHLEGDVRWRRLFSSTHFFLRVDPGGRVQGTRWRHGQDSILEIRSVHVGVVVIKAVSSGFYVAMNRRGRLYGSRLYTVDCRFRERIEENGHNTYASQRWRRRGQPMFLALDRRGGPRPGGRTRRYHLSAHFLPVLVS
NR2E3 ag-1: NR2E3 agonists in two-hybrid cells, primary screen, cell-based, luminescence, CHO-S, Gal4-NCOR/VP16-NR2E3 | Photoreceptor-specific nuclear receptor (Homo sapiens), Q9Y5X4 | inhibition of corepressor binding, % at 3.98 µM | 360,000 tested, 0.35% active | luciferase;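 active = inhibition above the mean of all tested compounds plus 3 SD, cut at about 70% in these data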;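 also: 0% = DMSO with NR2E3 transfected cells and 100% = cells lacking NR2E3 construct; higher means lower luciferase signal from less NR2E3 corepressor binding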
Target sequence (Q9Y5X4 whole entry, looked up, the tested form may be a part): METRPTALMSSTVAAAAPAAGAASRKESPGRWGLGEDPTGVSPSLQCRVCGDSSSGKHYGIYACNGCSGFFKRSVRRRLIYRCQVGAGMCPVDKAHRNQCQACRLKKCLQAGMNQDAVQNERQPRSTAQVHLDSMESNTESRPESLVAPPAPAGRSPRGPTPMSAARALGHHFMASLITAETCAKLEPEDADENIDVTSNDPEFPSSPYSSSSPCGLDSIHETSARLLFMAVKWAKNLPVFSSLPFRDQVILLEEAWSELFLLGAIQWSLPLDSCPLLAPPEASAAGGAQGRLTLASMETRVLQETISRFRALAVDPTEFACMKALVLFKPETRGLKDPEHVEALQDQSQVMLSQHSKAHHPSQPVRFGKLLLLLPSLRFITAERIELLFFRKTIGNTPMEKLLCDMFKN
697 NFkB inh: inhibitors of PMA/ionomycin-induced NF-kB reporter, 697 cells, primary screen, B-cell NF-kB inhibitor project, cell-based, luminescence, uHTS; 697 B-cell NF-kB luciferase reporter, 16 h; inhibition, % at 4 µM; 330,000 tested, 0.33% active; in the data active = inhibition above about 35%
NR2E3 ag-2: inhibitors of NR2E3-RetCOR corepressor binding, primary screen, NR2E3 agonist project, biochemical, TR-FRET, GST-NR2E3, biotin-RetCOR; 1536-well; Photoreceptor-specific nuclear receptor (Homo sapiens), Q9Y5X4; inhibition of corepressor binding, % at 4.78 µM; 320,000 tested, 0.12% active; AID 2300, 2010;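 active = percent inhibition above the cutoff of mean plus 3 SD of all tested compounds, set per screening campaign, cut at about 20% in these data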;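 also: 0% = DMSO wells and 100% = biotin wells as full block of FRET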
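Assay system: NR2E3–RetCOR corepressor complex. Quantity: 1.35 nM GST-NR2E3. Buffer or medium: pH 7.5 Tris-based buffer. Reagent: biotinylated RetCOR corepressor at 7 nM final. Schedule: 5 h at 4 °C. Detection: TR-FRET, emission read at 617 and 671 nm. Replicates: one well per compound, singlicate testing.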
* marks the source's active call; other numbers are inactive results; ! = a repeat was not active; [ ] = another dose, or the depositor's remark. An excerpt weighted towards active compounds, which were near 2.2% of everything screened.

How did Clc1ccccc1-c1nnc(CNC2CC2)o1 do in these assays?
Jurkat NFkB inh: 4; FGF22 binding: 44*; NR2E3 ag-1: -8; 697 NFkB inh: 7; NR2E3 ag-2: -4

How did O=C(C[C@@H]1CC[C@@H]2[C@H](COC[C@H](O)CN2CC2CCOCC2)O1)N1CCOCC1 do in these assays?
miR-122 sensor: -2[16.7 µM]; FGF22 binding: 1

Results for Cc1ccc(C(=O)N/C(=C\c2ccc3c(c2)OCO3)C(=O)Nc2ccc(C(=O)O)cc2)cc1 ?
Jurkat NFkB inh: 13; FGF22 binding: 43*; NR2E3 ag-1: -11; 697 NFkB inh: 2; NR2E3 ag-2: 1

How did Cc1ccc(NC(=O)C(OC(=O)c2ccc(F)cc2)c2ccccc2)cc1Cl (configuration not stated) do in these assays?
miR-122 sensor: 137*; FGF22 binding: 0; NR2E3 ag-1: 4; NR2E3 ag-2: -4

Results for CCOP(=O)(OCC)c1nc(-c2ccccc2Cl)oc1N1CCOCC1 ?
miR-122 sensor: 4; Jurkat NFkB inh: 2; FGF22 binding: 45*; NR2E3 ag-1: -36; 697 NFkB inh: 14; NR2E3 ag-2: -4

How did FC(F)(F)c1ccc(-c2nc3ccccc3s2)cc1 do in these assays?
miR-122 sensor: 4; FGF22 binding: 0; NR2E3 ag-1: -37

How did CCOc1cc(S(=O)(=O)Nc2cc(C)cc(C)c2)ccc1Cl do in these assays?
miR-122 sensor: 118*; Jurkat NFkB inh: 7; NR2E3 ag-1: 28; 697 NFkB inh: 0; NR2E3 ag-2: 2

Results for Cc1ccc(C(=O)N2CCN(c3ccc(NC(=S)NC(=O)Cc4ccccc4)cc3)CC2)cc1 ?
Jurkat NFkB inh: 2; NR2E3 ag-1: 72*; 697 NFkB inh: -1; NR2E3 ag-2: 1

What do the screens show for `Cn1cnc(S(=O)(=O)N2CCCCN3[C@H](CO)[C@@H](c4ccc(C#CC5CCCC5)cc4)[C@H]3C2)c1`?
miR-122 sensor: 36[16.7 µM]; FGF22 binding: -1

How did C[C@H](CO)N1C[C@H](C)[C@H](CN(C)Cc2ccccn2)Oc2cc(C3=CCCC3)ccc2S1(=O)=O do in these assays?
miR-122 sensor: 5[16.7 µM]; FGF22 binding: 0

What do the screens show for `S=C(Nc1ccc(Oc2ccccc2)cc1)N1CCN(c2ccccn2)CC1`?
Jurkat NFkB inh: -6; FGF22 binding: 43*; NR2E3 ag-1: 27; 697 NFkB inh: -13; NR2E3 ag-2: -1

What do the screens show for `c1ccc(N2CCN(c3nc4cc5c(cc4s3)OCO5)CC2)cc1`?
miR-122 sensor: -7; Jurkat NFkB inh: -52; NR2E3 ag-1: -106; 697 NFkB inh: -204; NR2E3 ag-2: 2

What do the screens show for `COCC#Cc1ccc2c(c1)O[C@H](CN(C)S(=O)(=O)c1ccc(OC)cc1)[C@H](C)CN([C@H](C)CO)S2(=O)=O`?
miR-122 sensor: 120*[16.7 µM]; FGF22 binding: 0

What do the screens show for `COc1ccc(S(=O)(=O)CC(=O)Nc2ccccc2Cl)cc1`?
miR-122 sensor: -1; Jurkat NFkB inh: 13; FGF22 binding: 43*; NR2E3 ag-1: -27; 697 NFkB inh: 7; NR2E3 ag-2: 3

Results for CCS(=O)(=O)NCC[C@H]1CC[C@H](NC(=O)Nc2cc(Cl)cc(Cl)c2)[C@@H](CO)O1 ?
miR-122 sensor: -1[16.7 µM]; FGF22 binding: 0

Results for Cc1nc2ccc(NS(=O)(=O)c3c(C)c(C)cc(C)c3C)cc2s1 ?
miR-122 sensor: 125*; Jurkat NFkB inh: 14; NR2E3 ag-1: 10; 697 NFkB inh: -38; NR2E3 ag-2: 3

How did O=C(NCCc1ccc(Cl)cc1)c1ccc2c(c1)OCO2 do in these assays?
miR-122 sensor: 4; Jurkat NFkB inh: -141; FGF22 binding: 0; NR2E3 ag-1: -100; 697 NFkB inh: -161; NR2E3 ag-2: 3

Results for C[C@H]1CN([C@@H](C)CO)C(=O)c2cc(NC(=O)Nc3ccc(C(F)(F)F)cc3)ccc2O[C@@H]1CN(C)Cc1ccccc1 ?
miR-122 sensor: 0[16.7 µM]; FGF22 binding: 27*

Results for COCC(=O)N(C)C[C@@H]1Oc2cc(-c3ccncc3)ccc2S(=O)(=O)N([C@@H](C)CO)C[C@H]1C ?
miR-122 sensor: 6[16.7 µM]; FGF22 binding: 0

How did C[C@@H]1CN([C@@H](C)CO)C(=O)c2cc(-c3ccccc3F)cnc2O[C@H]1CN(C)C(=O)C1CCCCC1 do in these assays?
miR-122 sensor: -1[16.7 µM]; FGF22 binding: 0

How did CC(C)NC(=S)N1CCn2c(nc3ccccc32)C1 do in these assays?
miR-122 sensor: 116*; Jurkat NFkB inh: 7; FGF22 binding: 0; NR2E3 ag-1: -8; 697 NFkB inh: -7; NR2E3 ag-2: 2

How did C[C@H](CO)N1C[C@H](C)[C@@H](CN(C)C(=O)Nc2cccc3ccccc23)OCCCC[C@H](C)Oc2ccc(NC(=O)Nc3ccc4c(c3)OCO4)cc2C1=O do in these assays?
miR-122 sensor: 0[16.7 µM]; FGF22 binding: 1.7*

What do the screens show for `COc1cc(NC(=O)CSc2nncn2C)c(C)cc1[N+](=O)[O-]`?
miR-122 sensor: -6; Jurkat NFkB inh: 1; FGF22 binding: 43*; NR2E3 ag-1: 7; 697 NFkB inh: 17; NR2E3 ag-2: -2

What do the screens show for `COCC#Cc1ccc2c(c1)O[C@@H](CN(C)Cc1ccc(F)cc1)[C@@H](C)CN([C@@H](C)CO)S2(=O)=O`?
miR-122 sensor: -8[16.7 µM]; FGF22 binding: 0

Results for CC(C)C[C@H](NC(=O)c1ccc(OC2CCN(C(=O)C3CC3)CC2)cc1)C(N)=O ?
Jurkat NFkB inh: 11; NR2E3 ag-1: -12; 697 NFkB inh: 17; NR2E3 ag-2: -3

Results for CC(N=Cc1cc([N+](=O)[O-])ccc1O)c1ccccc1 (configuration not stated) ?
miR-122 sensor: -16; Jurkat NFkB inh: 1; FGF22 binding: 44*; NR2E3 ag-1: 2; 697 NFkB inh: 2; NR2E3 ag-2: 3
